Converted amounts (≈) assume the structure as drawn. The source made the active and inactive calls. The rule behind the calls is not given here.
Assays:
[1] = Toxicity in 3hpf zebrafish AB embryo assessed as NOAEL measured 96 hpf; set-up: species or system Danio rerio; conditions: in vivo, 96 h
Summary of the method: (§1)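 Zebrafish AB embryos collected at 3 hpf, 20 per well, in E3 medium with graded compound concentrations. Incubated 28.5 °C for 93 h further (to 96 hpf), mortality scored. NOEC/LOEC defined by mortality above 20%. Controls: 0.1% DMSO, three replicates; DEAB at 5 concentrations.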

[2] = Toxicity in 3hpf zebrafish AB embryo assessed as median lethal dose measured 96 hpf; set-up: species or system Danio rerio; conditions: in vivo
Summary of the method: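 AB zebrafish embryos collected 3 hpf, 20 per well in E3 medium with graded compound concentrations, kept at 28.5 °C to 96 hpf. LC50 was fitted as a sigmoid to mortality. NOEC/LOEC used >20% mortality as the effect. Negative control was 0.1% DMSO in triplicate; DEAB (0.1 µM–1 mM) served as positive control.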

[3] = Toxicity in 3hpf zebrafish AB embryo assessed as LOAEL measured 96 hpf; set-up: species or system Danio rerio; conditions: in vivo, 96 h; summary of the method: as §1
[4] = system: SH-SY5Y; test: Neuroprotective activity against H2O2-induced oxidative stress in human SH-SY5Y cells assessed as increase in cell viability at 10 uM pretreated with H2O2 for 10 mins followed by compound treatment and measured after 24 hrs by MTT assay; format: functional, cell-based
[5] = organism: Danio rerio; test: Neuroprotective activity against PTZ-induced neuronal damage in 5 dpf zebrafish AB larvae assessed as effect on AChE activity at 10 uM pretreated for 1 hr followed by removal of medium and subsequent addition of fresh medium containing PTZ and compounds measured after 6 hrs by Ellman's method; format: functional, organism-based; conditions: time 7.0 hrs
Summary of the method: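 Zebrafish AB larvae at 120 hpf, five per well, ten replicates, two independent experiments. Pretreated 1 h at 26 °C with compound (10 µM) in water with 0.1% DMSO, then after a media change kept 6 h at 26 °C with compound plus 5 mM PTZ. Physostigmine (20 µM) was the control inhibitor. Homogenate supernatant assayed by Ellman method; activity normalized to BCA protein, as % of control.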

[6] = system: RAW264.7; test: Antiinflammatory activity in mouse RAW 264.7 cells assessed as decrease in LPS-induced TNF-alpha production at 10 uM measured after 24 hrs by ELISA; format: functional, cell-based
Summary of the method: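 RAW 264.7 macrophages, 5 × 10⁵ per well, given compound at 10 µM then stimulated with LPS (final 100 ng/mL). TNF-α in supernatants after 24 h measured by ELISA with capture/biotinylated detection antibody pairs.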

[7] = system: SH-SY5Y; test: Cytotoxicity against human SH-SY5Y cells assessed as reduction in cell viability at 10 uM measured after 24 hrs by MTT assay relative to control; format: cell-based
Summary of the method: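 SH-SY5Y cells grown in DMEM-F12 with 10% iFBS on collagen-pretreated plates; 2 × 10⁴ cells per well, left 24 h before compound in DMSO (final 1% DMSO) at 1, 10 and 100 µM. Viability by MTT 24 h after addition; mean and SD of at least eight readings from various experiments.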

[8] = Aqueous solubility of the compound; format: physicochemical
[9] = Stability of the compound in PBS buffer assessed as parent compound remaining measured after 72 hrs; format: physicochemical; conditions: read-out: Stability
Summary of the method: (§2)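 Compound incubated 72 h in PBS 1x (pH 7.4) or in SH-SY5Y culture medium; percentage of compound remaining determined.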

[10] = Stability of the compound in human SH-SY5Y cells assessed as parent compound remaining measured after 72 hrs; format: ADME; conditions: read-out: Stability; summary of the method: as §2
[11] = system: SH-SY5Y; test: Neuroprotective activity against H2O2-induced oxidative stress in human SH-SY5Y cells assessed as increase in cell viability at 100 uM pretreated with H2O2 for 10 mins followed by compound treatment and measured after 24 hrs by MTT assay relative to control; format: functional
[12] = system: RAW264.7; test: Antiinflammatory activity in mouse RAW 264.7 cells assessed as decrease in LPS-induced IL-6 production at 10 uM measured after 24 hrs by ELISA; format: functional, cell-based
Summary of the method: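 RAW 264.7 macrophages, 5 × 10⁵ per well, compound added then stimulated with LPS (final 100 ng/mL) or left unstimulated; IL-6 in supernatant measured after 24 h by sandwich ELISA with capture/biotinylated detection antibodies.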

[13] = system: RAW264.7; test: Antiinflammatory activity in mouse RAW 264.7 cells assessed as inhibition of LPS-induced nitric oxide production at 10 uM measured after 24 hrs by Griess reagent assay; format: functional, cell-based
Summary of the method: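 NO in 24 h culture supernatants of LPS-stimulated RAW 264.7 cells (compound 10 µM, LPS final 100 ng/mL) estimated indirectly as nitrite concentration.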

[14] = system: Mus musculus; test: Neuroprotective activity in C57BL/6 mouse model of 3-NP-induced intoxication assessed as reduction in IL6 production at 20 mg/kg, ip by sandwich ELISA
[15] = Hydrolytic stability of the compound in mouse serum assessed as parent compound remaining measured after 1 hr; format: ADME, cell-free; conditions: read-out: Stability
Summary of the method: (§3)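 Hydrolytic stability measured in mouse serum at 1 h and 24 h.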

[16] = system: Mus musculus; test: Neuroprotective activity in C57BL/6 mouse model of 3-NP-induced intoxication assessed as improvement in latency to fall at 20 mg/kg, ip by rotarod test relative to control; format: functional
Summary of the method: (§4)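 C57BL/6 mice, 12 weeks old, n = 7 per group. 3-NP given i.p. twice daily, 10 h apart: 4 × 20, 4 × 40, 2 × 60 mg/kg (cumulative 360 mg/kg over 5 days). Compound 20 mg/kg i.p. in 13% hydroxypropyl-β-cyclodextrin with 2% Tween-80, given just before each morning 3-NP dose. Weight and motor scoring done before injections, last one 3 h after final 3-NP dose. Rotarod latency to fall read after the 360 mg/kg cumulative dose.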

[17] = system: Mus musculus; test: Neuroprotective activity in C57BL/6 mouse model of 3-NP-induced intoxication assessed as reduction in truncal dystonia at 20 mg/kg, ip measured after 5 days relative to control; format: functional; set-up: scale not given: the % may be the effect or the level left; conditions: time 5 day, in the assay text read “overall motor score” for “truncal dystonia”; summary of the method: as §4
[18] = system: Mus musculus; test: Antioxidant activity in C57BL/6 mouse model of 3-NP-induced oxidative stress assessed as increase in SOD2 mRNA expression at 20 mg/kg, ip by qRT-PCR method; format: functional, organism-based; summary of the method: as §4
[19] = Hydrolytic stability of the compound in mouse serum assessed as parent compound remaining measured after 24 hrs; format: ADME, cell-free; conditions: read-out: Stability; summary of the method: as §3
[20] = system: Mus musculus; test: Immunosuppressive activity in MOG (35 to 55 residues)/pertussis toxin-induced experimental autoimmune encephalomyelitis C57BL/6 mouse model assessed as reduction in clinical scores at 20 mg/kg, ip starting from 20 days post disease progression and administered for 2 weeks; format: functional, organism-based
[21] = system: Mus musculus; test: Neuroprotective activity in C57BL/6 mouse model of 3-NP-induced intoxication assessed as effect on body weight at 20 mg/kg, ip measured after 5 days (91.4 %); format: functional; conditions: time 5 day; summary of the method: as §4

Structure (SMILES) | NOAEL [1] | LC50 at 96 h [2] | LOAEL [3] | Activity [4] | Activity [6] | other results
CC(C)[Si](Oc1cc(/C=C/c2ccc(O[C@H]3O[C@@H](CO)[C@H](O)[C@@H](O)[C@@H]3O)cc2)cc(O[Si](C(C)C)(C(C)C)C(C)C)c1)(C(C)C)C(C)C | 1000 µM | > 1000 µM | 1000 µM |  |  | 
CCCCCCCC(=O)OC[C@H]1O[C@@H](Oc2cc(/C=C/c3ccc(O[Si](C(C)C)(C(C)C)C(C)C)cc3)cc(O[Si](C(C)C)(C(C)C)C(C)C)c2)[C@H](O)[C@@H](O)[C@@H]1O | 100 µM | 407 µM | 1000 µM |  |  | 
CC[Si](CC)(CC)Oc1ccc(/C=C/c2cc(O)cc(O[Si](CC)(CC)CC)c2)cc1 | 100 µM | 380 µM | 1000 µM | Active | Active | Activity [5]: Active
CC(C)(C)[Si](C)(C)Oc1cc(O)cc(/C=C/c2ccc(O)cc2)c1 |  |  |  | Active |  | Activity [7]: > 50%
CC[Si](CC)(CC)Oc1cc(O)cc(/C=C/c2ccc(O)cc2)c1 |  |  |  |  | Active | 
CC(C)(C)[Si](C)(C)Oc1ccc(/C=C/c2cc(O)cc(O[Si](C)(C)C(C)(C)C)c2)cc1 |  |  |  | Active | Active | 
CC[Si](CC)(CC)Oc1ccc(/C=C/c2cc(O)cc(O)c2)cc1 |  |  |  |  | Active | 
Oc1ccc(/C=C/c2cc(O)cc(O)c2)cc1 [RESVERATROL] | 1000 µM | > 1000 µM | > 1000 µM |  |  | solubility [8]: 50 µg/mL (≈ 219 µM); Activity [5]: Active
CC(C)[Si](Oc1cc(O)cc(/C=C/c2ccc(O)cc2)c1)(C(C)C)C(C)C |  |  |  | Active |  | Activity [7]: > 50%
CC(C)[Si](Oc1ccc(/C=C/c2cc(O[C@@H]3O[C@H](CO)[C@@H](O)[C@H](O)[C@H]3O)cc(O[Si](C(C)C)(C(C)C)C(C)C)c2)cc1)(C(C)C)C(C)C | 1000 µM | > 1000 µM | 1000 µM |  |  | remaining at 72 h [9]: > 80%; remaining at 72 h [10]: > 80%
CCCC(=O)Oc1ccc(/C=C/c2cc(O[Si](CC)(CC)CC)cc(O[Si](CC)(CC)CC)c2)cc1 | 100 µM | 407 µM | 1000 µM |  |  | 
CCCCCCCC(=O)OC[C@H]1O[C@@H](Oc2cc(O)cc(/C=C/c3ccc(O)cc3)c2)[C@H](O)[C@@H](O)[C@@H]1O | 1 µM |  | 10 µM |  | Active | 
CC(C)[Si](Oc1cc(/C=C/c2ccc(O)cc2)cc(O[Si](C(C)C)(C(C)C)C(C)C)c1)(C(C)C)C(C)C |  |  |  | Active |  | remaining at 72 h [9]: > 80%; remaining at 72 h [10]: > 80%; Activity [5]: Active; Activity [11]: 100%; Activity [12]: Active
CCNC(=O)Oc1ccc(/C=C/c2cc(O[Si](C(C)C)(C(C)C)C(C)C)cc(O[Si](C(C)C)(C(C)C)C(C)C)c2)cc1 | 1000 µM |  | 1000 µM |  |  | 
CC[Si](CC)(CC)Oc1cc(/C=C/c2ccc(O)cc2)cc(O[Si](CC)(CC)CC)c1 | 100 µM | 475 µM | 1000 µM |  | Active | inhibition [13]: Active; Activity [5]: Active
CC(C)(C)[Si](C)(C)Oc1cc(/C=C/c2ccc(O)cc2)cc(O[Si](C)(C)C(C)(C)C)c1 |  |  |  | Active | Active | 
CCCCCCCC(=O)OC[C@@H]1O[C@H](Oc2ccc(/C=C/c3cc(O[Si](C(C)C)(C(C)C)C(C)C)cc(O[Si](C(C)C)(C(C)C)C(C)C)c3)cc2)[C@@H](O)[C@H](O)[C@H]1O | 100 µM | 407 µM | 1000 µM |  |  | remaining at 72 h [9]: > 80%; remaining at 72 h [10]: > 80%; Activity [14]: Active; remaining at 1 h [15]: 75%; Activity [5]: Active; Activity [16]: 10%; Activity [17]: 26.5%; Activity [18]: Active; remaining at 24 h [19]: 15%; Activity [20]: Active; Activity [21]: 94.8%
CC(C)[Si](Oc1ccc(/C=C/c2cc(O)cc(O[Si](C(C)C)(C(C)C)C(C)C)c2)cc1)(C(C)C)C(C)C | > 1000 µM | > 1000 µM | 1000 µM | Active | Active | Activity [12]: Active
CC(C)[Si](Oc1ccc(/C=C/c2cc(O)cc(O)c2)cc1)(C(C)C)C(C)C |  |  |  | Active |  | Activity [7]: > 50%

Source: ChEMBL document CHEMBL4831490, “Silyl resveratrol derivatives as potential therapeutic agents for neurodegenerative and neurological diseases” (Eur J Med Chem, 2021)
